Results from PubChem BioAssay AID1665 (Sanford-Burnham Center for Chemical Genomics, 2009).
About 590 (0.31%) of roughly 190,000 compounds were called active.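 Rule for the calls: active = nuclear translocation activity above 50% at 5 µM, with a well cell count of 50 or more; inconclusive = wells under 50 cells across six images, flagged as toxic; inactive = the rest.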 What follows is part of a selection rich in actives, with near analogues and random picks from the rest.

Test: modulators of beta-catenin nuclear translocation, primary screen, imaging, HeLa cells, immunofluorescence, high-content (AID 1665);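 for nuclear translocation activity: per-cell ratio of nuclear to cytoplasmic median beta-catenin stain intensity; plate controls were DMSO negative control for no effect and GSK-3 inhibitor IX positive control for full effect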
Details: at 5 µM; cell count: measured here: cell count, cytotoxicity flag; nuclear translocation activity: stronger effect = higher value
Outline: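 Signal – beta-catenin immunofluorescence imaging with DAPI · Test system – human HeLa cell line · Dosing – 5 µM primary single dose, 0.1% DMSO, 0.02–20 µM confirmation series · Measure – % activation, nuclear-to-cytoplasmic median beta-catenin signal ratio per cell · Incubation – 24 h compound exposure at 37°C, 5% CO2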

SMILES | cell count | nuclear translocation activity
Cc1ccc(/C=N/NC(=S)Nc2cccc(S(=O)(=O)N(C)C)c2)o1 | 1210 cells | 2.8% (inactive)
COC(=O)c1cc(N2CCNCC2)nc2ccccc12 | 1220 cells | 1.7% (inactive)
C=CCSC(CC)(CC)C(N)=O | 1320 cells | 0.1% (inactive)
Cc1cc(C)cc(OCC(=O)O/N=C(\N)Cc2ccc([N+](=O)[O-])cc2)c1 | 1030 cells | -2.4% (inactive)
Cc1ccc(C(=O)Nc2nc(N)n(-c3ccccc3)n2)cc1 | 1180 cells | -1.1% (inactive)
O=C(N/N=C/c1cccc([N+](=O)[O-])c1)c1ccncc1 | 1370 cells | -0.3% (inactive)
CSc1nc(N(C)NC(=O)c2cccc(C)c2)c2ccccc2n1 | 751 cells | 97.3% (active)
COc1ccc(NC2=CC(=S)NC(C)(C)C2)cc1 | 1130 cells | -1.8% (inactive)
CCOc1ccccc1N1CN(Cc2ccccc2)CNC1=S | 1340 cells | -1.3% (inactive)
Cc1cc(N/N=C\c2ccc(Br)cc2)nc(-n2nc(C)cc2C)n1 | 1430 cells | -1.3% (inactive)
CCc1ccccc1NC(=O)CSc1nnc(CCNC(=O)OC(C)(C)C)o1 | 1310 cells | 1% (inactive)
CCc1cccc(CC)c1NC(=S)Nc1ccc2cn[nH]c2c1 | 1270 cells | 0.8% (inactive)
CN(NC(=O)c1ccccc1F)c1nc(C(F)(F)F)nc2ccccc12 | 103 cells | 155% (active)
CCOc1cc(/C=C(\C#N)c2nc(-c3cccs3)c(NC(C)=O)s2)ccc1O | 77 cells | 68.9% (active)
Cc1cc(C(=O)NNS(=O)(=O)c2ccccc2C(F)(F)F)nn1C(C)(C)C | 1120 cells | -2.9% (inactive)
COc1cc(/C=C(\C#N)c2nc3c(s2)CC(C)CC3)ccc1O (stereo not given) | 1440 cells | 2.5% (inactive)
CC[C@]1(O)C[C@@H]2CN(CCc3c([nH]c4ccccc34)[C@@](C(=O)OC)(c3cc4c(cc3OC)N(C)[C@H]3[C@@](O)(C(=O)OC)[C@H](OC(C)=O)[C@]5(CC)C=CCN6CC[C@]43[C@@H]65)C2)C1 | 560 cells | -2% (inactive)
CC/C=C/C(=O)N1CC2(CC(c3cccc(NC(=O)CC)c3)=NO2)C[C@H]1C(N)=O (stereo not given in full) | 1030 cells | 0.6% (inactive)
CCCC(=O)n1nc(-c2ccccc2)nc1N | 1050 cells | 0% (inactive)
Nc1nnn(CC(=O)N/N=C/c2ccc(O)cc2)n1 | 1300 cells | -1.2% (inactive)
O=C(NCC1CCCO1)c1ccccc1-c1nc(-c2ccccc2Cl)no1 (stereo not given) | 1310 cells | 0% (inactive)
O=C(NNC(=O)c1cc2c(s1)CCCC2)c1ccccc1 | 547 cells | -1.8% (inactive)
CCS(=O)(=O)c1cc([N+](=O)[O-])c(Sc2ccccc2N)s1 | 1180 cells | -2.4% (inactive)
CCN(CC)CCCN=Cc1c(O)n(-c2ccc(C)cc2)c(=O)c2ccccc12 | 1350 cells | -0.1% (inactive)
CCc1nc2sc3c(Cl)ncnc3c2c2c1CCCC2 | 1350 cells | -1.6% (inactive)
COc1ccc(OCC(=O)NNC(=O)c2cccc(C)c2)cc1 | 1060 cells | -0.2% (inactive)
CCN(CC)c1ccc(/C=N/NC(=O)c2cnccn2)c(O)c1 | 1050 cells | 12.5% (inactive)
COc1ccc(Nc2cc(C)nc(-n3nc(C)cc3C)n2)cc1 | 451 cells | 249% (active)
Cc1ccc(CCC(=O)Nc2ncc(Cc3cc(Cl)ccc3Cl)s2)o1 | 142 cells | 73.2% (active)
CCOc1cccc(C(=O)Nc2cccnc2)c1 | 1110 cells | -2.1% (inactive)
